Bioassay records from PubChem.
Shown are actives, neighbours in structure and some others; about 2.4% of the full set was active somewhere.
Apaf1 inhib = human Apaf-1 inhibition; O14727; reconstituted apoptosome caspase-3 activity, DEVD-Rh110 fluorescence; inhibition, % at 20 µM; 0.71% of 330,000 active; AID 489030; active = inhibition of at least 40% at 20 µM;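 also: plate controls were DMSO wells for no effect and DEVD-CHO caspase inhibitor wells for full effect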
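detection = Rh110 fluorescence intensity | test system = biochemical Apaf-1 apoptosome reconstitution | also added = cytochrome c and DEVD-Rh110 substrate | schedule = 30 min plus 50 min, RT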
FID counter = counter-screen for HCV NS3 helicase inhibitors: DNA intercalator displacement | DNA fluorescent intercalator displacement, fluorescence | inhibition, % at 7.9 µM | 0.17% of 290,000 active; in the data active = inhibition above about 37%;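 also: 0% = vehicle and 100% = reference compound; higher means more ethidium bromide displaced from hairpin DNA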
TMEM16A inh = mouse TMEM16A channel inhibition, primary screen. HEK293 TMEM16A/YFP iodide influx fluorescence, ionomycin. normalized B-score (activity score, 25-100; higher = stronger inhibition) at 10 µM. 1.2% of 310,000 active;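 active = ratio plate-corrected score three or more library SD toward inhibition, starting fluorescence score within five deviations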;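 also: score derived from kinetic fluorescence span divided by baseline fluorescence per well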
Target sequence (Q8BHY3 whole entry, looked up): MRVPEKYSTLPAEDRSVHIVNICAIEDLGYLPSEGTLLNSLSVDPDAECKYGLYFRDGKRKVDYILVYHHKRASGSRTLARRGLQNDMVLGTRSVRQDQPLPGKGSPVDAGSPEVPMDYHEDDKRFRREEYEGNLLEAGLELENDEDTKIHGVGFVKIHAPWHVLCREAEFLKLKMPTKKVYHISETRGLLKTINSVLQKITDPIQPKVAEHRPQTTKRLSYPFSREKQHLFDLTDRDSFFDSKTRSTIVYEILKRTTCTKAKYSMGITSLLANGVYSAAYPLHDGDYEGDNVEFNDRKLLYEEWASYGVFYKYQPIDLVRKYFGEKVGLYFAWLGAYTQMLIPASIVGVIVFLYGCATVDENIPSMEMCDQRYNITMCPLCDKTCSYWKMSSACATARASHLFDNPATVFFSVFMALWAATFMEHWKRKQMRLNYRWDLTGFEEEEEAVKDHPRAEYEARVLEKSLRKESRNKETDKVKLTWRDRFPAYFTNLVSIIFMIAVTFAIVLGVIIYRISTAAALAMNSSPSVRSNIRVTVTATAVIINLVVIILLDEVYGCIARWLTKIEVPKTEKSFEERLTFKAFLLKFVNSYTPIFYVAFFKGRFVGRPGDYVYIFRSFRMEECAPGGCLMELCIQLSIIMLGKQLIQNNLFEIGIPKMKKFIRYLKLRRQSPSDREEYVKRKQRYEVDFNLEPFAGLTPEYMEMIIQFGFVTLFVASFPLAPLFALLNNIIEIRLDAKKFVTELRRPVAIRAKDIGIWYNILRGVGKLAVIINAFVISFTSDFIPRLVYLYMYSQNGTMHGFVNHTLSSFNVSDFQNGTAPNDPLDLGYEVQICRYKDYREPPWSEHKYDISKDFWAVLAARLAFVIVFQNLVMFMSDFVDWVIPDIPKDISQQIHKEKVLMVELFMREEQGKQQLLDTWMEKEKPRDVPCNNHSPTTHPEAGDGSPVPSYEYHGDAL
TMEM16A act = activators or potentiators of mouse TMEM16A chloride channel. Q8BHY3. HEK293 TMEM16A/YFP-H148Q/I152L, iodide quench fluorescence; active compounds read low. B-score at 10 µM. 0.3% of 340,000 active. AID 623877;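 active = fluorescence-ratio B-score plate-corrected deviation score at least 3 library SD below zero, with starting fluorescence score within 5 deviations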;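 also: channel opened by trigger with iodide after compound preincubation; score built on the fluorescence ratio of max minus min over baseline; more negative score means more quench and so TMEM16A activation or potentiation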
UBC13 inh = inhibitors of human UBC13 polyubiquitin chain formation | P61088 | TR-FRET | inhibition, % at 20 µM | 0.47% of 330,000 active | AID 485273; in the data active = inhibition above about 45%, passing the limit was not always enough
TMEM16A reconf = TMEM16A (mouse) chloride channel inhibition, re-confirmation | shares compounds with TMEM16A inh | HEK293 TMEM16A/YFP-H148Q, iodide quench fluorescence; ionomycin added to raise cell calcium | inhibition, % at 10 µM | 39% of 2,300 active;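 active = mean duplicate percent inhibition, scaled so buffer wells are 0 and the reference blocker 100, over three buffer SD above buffer mean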
HEK293 Ca mobil = counter-screen for TMEM16A inhibitors: effect on calcium mobilization. shares compounds with TMEM16A inh. TMEM16A/YFP HEK293, Fluo4 calcium mobilization. 2% of 2,300 active. calcium response (% of ionomycin), % at 10 µM;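 active = duplicate-averaged calcium signal over 20% of the ionomycin maximum, relative to buffer baseline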;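 also: each well's signal is peak minus trough fluorescence divided by its pre-addition baseline; 0% = buffer wells and 100% = ionomycin wells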
Parental YFP cnt = counter-screen for TMEM16A inhibitors: effect in parental YFP-HEK293 cells | shares compounds with TMEM16A inh | iodide YFP quench, ionomycin | YFP ratio F(max-min)/F0 at 10 µM | 2,300 tested, under 10 active;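 active = yellow fluorescent protein signal ratio exceeding the buffer control mean by over 5 SD of those controls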;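 also: ratio is mean of duplicate wells from kinetic YFP trace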
ClC-1 rat inh = blocks the rat ClC-1 voltage-dependent chloride channel; shares compounds with TMEM16A inh; CHO ClC-1-YFP, iodide influx fluorescence quench; iodide control reads 0, buffer control 100; ratio percent, % at 10 µM; 2,300 tested, under 10 active; AID 652236;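 active = duplicate-mean ratio percent above the mean of iodide-only control wells, which defines zero, plus 5 of their SD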;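 also: higher percent means stronger block of ClC-1 iodide influx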
* hit, by the source's call; i = inactive; . = no result shown.

SMILES | Apaf1 inhib | FID counter | TMEM16A inh | TMEM16A act | UBC13 inh | TMEM16A reconf | HEK293 Ca mobil | Parental YFP cnt | ClC-1 rat inh
Cc1nn(-c2ccc(NC(=O)c3ccncc3)cc2)c(C)c1Cl | 11 | -33 | 25* | i | -1 | 18%* | i | -0.89 | -2
C/C(=C\C(=O)c1ccc(C)cc1)NCc1ccc(F)cc1 | 15 | 6 | 100* | i | 8 | i | i | -1 | -19
CC1CN(C(=O)c2cccc(Oc3ccccc3)c2)CC(C)O1 (stereo not drawn) | 0 | -22 | i | i | 3 | . | . | . | .
N#Cc1c(NCc2ccccc2)ccnc1NCc1cccnc1 | 1 | -15 | 100* | i | -26 | 18%* | i | -0.8 | -10
CCSc1nnc(-c2cc(Br)ccc2N=Cc2c(C)[nH]n(-c3ccccc3)c2=O)c(=O)[nH]1 | 16 | -2 | 100* | i | -32 | 21%* | 20%* | -0.97 | -22
CN(c1cccc(NC(=O)CSc2ccc(Cl)cc2)c1)S(C)(=O)=O | -8 | -7 | 100* | i | 7 | 28%* | i | -0.97 | -4
O=C(Nc1ccc(Cc2nc3ccccc3s2)cc1)c1ccncc1 | 1 | -18 | 25* | i | 1 | 17%* | i | -0.98 | -12
CC(C)CC(NS(=O)(=O)OCC(Cl)(Cl)Cl)c1ccccc1 (stereo not drawn) | 25 | -15 | 100* | i | 2 | 56%* | i | -1.1 | -3
COc1ccccc1NS(=O)(=O)c1cc(NC(=O)c2ccncc2)ccc1N1CCCC1 | 11 | -16 | i | i | 5 | . | . | . | .
COCCCNC(=O)N1c2ccccc2Sc2ccccc21 | 7 | -27 | i | i | 3 | . | . | . | .
CC1(C)C(C=C(Cl)Cl)C1C(=O)N/N=C/c1ccccc1F (stereo not drawn) | 23 | -14 | 25* | i | -6 | i | i | -1.1 | -13
O=c1c(Cc2c(F)cccc2Cl)c(O)ccn1CCc1ccccn1 | 1 | -6 | i | i | -1 | . | . | . | .
CC(C)CCNC(=S)Nc1ccc(Br)cc1 | -7 | -4 | i | i | 8 | . | . | . | .
Cc1ccc(/C=C2\Sc3ccccc3C2=O)s1 | 9 | 6 | i | i | -90 | . | . | . | .
COc1cc2ccccc2cc1C(=O)Nc1ccccc1Cl | 13 | -5 | 100* | i | 4 | 70%* | i | -0.77 | -16
CCCCNc1nnc(SCC(=O)c2c[nH]c3ccccc23)s1 | 8 | -7 | i | i | 0 | . | . | . | .
N/C(=N\OC(=O)c1cccc(F)c1)c1ccccc1 | 15 | 2 | 25* | i | -9 | i | i | -0.9 | -9
CN(C)S(=O)(=O)c1cc(NC(=O)COC(=O)C2COc3ccccc3O2)ccc1Cl (stereo not drawn) | 7 | 2 | i | i | -10 | . | . | . | .
Cc1[nH]nc(-c2ccc(O)cc2O)c1Oc1ccccc1 | 16 | -2 | 100* | i | 12 | 24%* | i | -1.1 | -20
CC(=O)c1cccc(NC(=O)Nc2ccc3c(c2)N(C)C(=O)CS3)c1 | 18 | -12 | 25* | i | 3 | 34%* | i | -1.1 | -15
OC(CNCCc1ccc(C(F)(F)F)cc1)COC(c1ccccc1)c1ccccc1 (stereo not drawn) | 17 | 36 | i | i | 37 | . | . | . | .
CCCCNc1c(-c2ccc(SC3CCCCC3)cc2)nc2ccccn12 | 31 | . | i | i | 20 | . | . | . | .
Cc1cc(OCC(=O)Nc2ccncc2)ccc1Cl | 5 | -4 | 25* | i | -2 | 27%* | i | -0.94 | -15
